Measurements: ChEMBL document CHEMBL5335768, “Expanding the knowledge around antitubercular 5-(2-aminothiazol-4-yl)isoxazole-3-carboxamides: Hit-to-lead optimization and release of a novel antitubercular chemotype via scaffold derivatization” (Eur J Med Chem, 2023)
Values after ≈ are worked out from the molar mass of the structure shown. Active and inactive are the calls of the source. The calls are words filed in the database; no cut-off is given here.

What was measured:
[1] = Drug metabolism in human liver microsomes assessed as 5-(2-((4-(hydroxymethyl)phenyl)amino)thiazol-4-yl)-N-phenylisoxazole-3-carboxamide formation at 100 uM measured after 180 mins by HR-MS analysis; type: ADME, Microsome; conditions: 3 h
In short: (§1)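 Metabolite ID: test compound at 100 μM initial concentration in pooled HLM incubates. Aliquots were taken at start and after 180 min, quenched with ACN, centrifuged and analysed by full-scan LC-HR-MS (Orbitrap, ESI+ and ESI−, resolution 15000). Data-dependent CID MS/MS was acquired at 30–35 V.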

[2] = Half life in human liver microsomes at 1 uM preincubated with NADP+ for 5 mins prior to compound addition by HPLC-MRM-MS analysis; type: ADME, Microsome
In short: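 Pooled HLM at 1 mg/mL protein in 100 mM PBS pH 7.4 with an NADPH-regenerating mix: G6P 10 mM, NADP+ 2 mM, MgCl2 5 mM, G6PDH 1.5 U/mL (stock concentrations). Pre-incubated 5 min at 37 °C, then compound added to 1 μM final (1% DMSO).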

[3] = Drug metabolism in human liver microsomes assessed as retention time of 5-(2-((3-hydroxy-4-methylphenyl)amino)thiazol-4-yl)-N-phenylisoxazole-3-carboxamide at 250 nM by HPLC-MS/MS analysis; type: ADME, Microsome; conditions: 0.25 µM
In short: (§2)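 Spiking: 10 μL HLM incubate was diluted with 90 μL ACN alone or with 250 nM of each synthetic hydroxylated standard in ACN. After centrifugation, HPLC-MS/MS retention times were compared for co-elution with the metabolites.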

[4] = Toxicity in Zebrafish infected with Mycobacterium marinum assessed as enlarged heart at 6 to 8 ng. iv; parameters: species or system Danio rerio; conditions: in vivo, dose 6-8 ng
[5] = tested on: Mycobacterium tuberculosis; assay: Antitubercular activity against Mycobacterium tuberculosis H37Rv assessed as inhibition of bacterial growth incubated for 7 days by REMA method; type: functional; conditions: Mycobacterium tuberculosis, H37Rv, 168 h; time 7 day; read-out: MIC90
[6] = Drug metabolism in human liver microsomes assessed as 5-(2-((3-hydroxy-4-methylphenyl)amino)thiazol-4-yl)-N-phenylisoxazole-3-carboxamide formation at 100 uM measured after 180 mins by HR-MS analysis; type: ADME, Microsome; conditions: 3 h; in short: as §1
[7] = Drug metabolism in human liver microsomes assessed as retention time of 5-(2-((4-(hydroxymethyl)phenyl)amino)thiazol-4-yl)-N-phenylisoxazole-3-carboxamide at 250 nM by HPLC-MS/MS analysis; type: ADME, Microsome; conditions: 0.25 µM; in short: as §2
[8] = Drug metabolism in human liver microsomes assessed as retention time of metabolite with molecular mass [M+30] at 250 nM by HPLC-MS/MS analysis; type: ADME, Microsome; conditions: 0.25 µM
[9] = Toxicity in Zebrafish infected with Mycobacterium marinum assessed as enlarged yolk sac area at 6 to 8 ng. iv; parameters: species or system Danio rerio; conditions: in vivo, dose 6-8 ng
[10] = tested on: Mycobacterium marinum; assay: Antitubercular activity against mCherry-labeled Mycobacterium marinum infected in Zebra fish larvae assessed as reduction in granuloma formation at 6 to 8 ng, iv; type: functional, organism-based; conditions: dose 6-8 ng
[11] = tested on: Mycobacterium marinum; assay: Antitubercular activity against Mycobacterium marinum ATCC BAA-535 assessed as inhibition of bacterial growth measured after 3 weeks by broth microdilution method; type: functional; conditions: ATCC BAA-535, 504 h
[12] = Cytotoxicity against human THP-1 cells assessed as reduction in cell viability measured after 72 hrs by MTT assay; type: toxicity, cell-based
In short: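 THP-1 monocytes were differentiated to macrophages with PMA 100 ng/mL for 72 h. They were then exposed to compounds at 1, 10, 50 and 100 μM for 72 h, each tested twice. MTT at 1 mg/mL in RPMI with 5% FBS was added for 2 h at 37 °C; formazan was dissolved in DMSO and read at 570 nm. Viability is given as % of control; IC50 from non-linear regression.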

[13] = Drug metabolism in human liver microsomes assessed as retention time of 5-(2-((4-(hydroxymethyl)phenyl)amino)thiazol-4-yl)-N-(pyridin-2-yl)isoxazole-3-carboxamide at 250 nM by HPLC-MS/MS analysis; type: ADME, Microsome; conditions: 0.25 µM; in short: as §2
[14] = Drug metabolism in human liver microsomes assessed as 5-(2-((4-(hydroxymethyl)phenyl)amino)thiazol-4-yl)-N-(pyridin-2-yl)isoxazole-3-carboxamide formation at 100 uM measured after 180 mins by HR-MS analysis; type: ADME, Microsome; conditions: 3 h; in short: as §1
[15] = Drug metabolism in human liver microsomes assessed as 5-(2-((3-hydroxy-4-methylphenyl)amino)thiazol-4-yl)-N-(pyridin-2-yl)isoxazole-3-carboxamide formation at 100 uM measured after 180 mins by HR-MS analysis; type: ADME, Microsome; conditions: 3 h; in short: as §1
[16] = Drug metabolism in human liver microsomes assessed as retention time of 5-(2-((3-hydroxy-4-methylphenyl)amino)thiazol-4-yl)-N-(pyridin-2-yl)isoxazole-3-carboxamide at 250 nM by HPLC-MS/MS analysis; type: ADME, Microsome; conditions: 0.25 µM; in short: as §2

Row | Compound | Drug metabolism [1] | t1/2 [2] | Retention_time [3] | Activity [4] | MIC90 [5] | Drug metabolism [6] | Retention_time [7] | Retention_time [8] | Activity [9] | Activity [10] | MIC90 [11] | IC50 at 72 h [12] | Retention_time [13] | Drug metabolism [14] | Drug metabolism [15] | Retention_time [16]
1 | Cc1ccc(Nc2nc(-c3cc(C(=O)Nc4ccccc4)no3)cs2)cc1 | Metabolite_Detected | 35 min | 25.44 min | Toxic | 1 µg/mL (≈ 2.66 µM) | Metabolite_Detected | 22.95 min | 23.65 min | Toxic | Active | 0.5 µg/mL (≈ 1.33 µM) | 88 µg/mL (≈ 234 µM) |  |  |  | 
2 | Cc1ccc(Nc2nc(-c3cc(C(=O)Nc4ccccn4)no3)cs2)cc1 |  | 16 min |  |  | 0.5 µg/mL (≈ 1.32 µM) |  |  | 21.97 min |  |  | 0.5 µg/mL (≈ 1.32 µM) | 22 µg/mL (≈ 58.3 µM) | 21.01 min | Metabolite_Detected | Metabolite_Detected | 23.73 min
